In ChEMBL document CHEMBL4680186, “New azole antifungals with a fused triazinone scaffold” (Eur J Med Chem, 2020):
Calls of active or inactive are those of the source. The calls are words filed in the database; no cut-off is given here.

Key:
Candida albicans [1] = assay: Inhibition of sterol biosynthesis in Candida albicans CAAL93 assessed as eburicol level at 1 ng/ml after 18 hrs by GC-MS analysis relative to control; type: functional; design: scale not given: the % may be the effect or the level left
Candida albicans [2] = assay: Inhibition of sterol biosynthesis in Candida albicans CAAL93 assessed as lanosterol level at 10 ng/ml after 18 hrs by GC-MS analysis (reference value: 1.6%); type: functional; design: scale not given: the % may be the effect or the level left
In short: (§1)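 C. albicans CAAL93 blastospores were grown 18 h at 35 °C with stirring in 50 mL Sabouraud broth, with drug added before incubation. Cells were pelleted and saponified in ethanolic KOH at 80 °C for 60 min, and sterols extracted with hexane. Analysis by GC-MS (EI 70 eV, splitless injection at 250 °C, helium carrier); sterols identified by fragmentation pattern.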

Candida albicans [3] = assay: Inhibition of sterol biosynthesis in Candida albicans CAAL93 assessed as episterol level at 1 ng/ml after 18 hrs by GC-MS analysis (reference value: 2%); type: functional; design: scale not given: the % may be the effect or the level left
Candida albicans [4] = assay: Inhibition of sterol biosynthesis in Candida albicans CAAL93 assessed as fecosterol level at 1 ng/ml after 18 hrs by GC-MS analysis relative to control; type: functional; design: scale not given: the % may be the effect or the level left
[5] = tested on: Pichia kudriavzevii (Candida krusei); assay: Antifungal activity against fluconazole-resistant Candida krusei CAKR7 assessed as reduction in microbial growth after 24 hrs by resazurin staining based spectrofluorometric method; conditions: CAKR7, 24 h
Candida albicans [6] = assay: Inhibition of sterol biosynthesis in Candida albicans CAAL93 assessed as other sterols level at 10 ng/ml after 18 hrs by GC-MS analysis (Rvb < 1%); type: functional; design: scale not given: the % may be the effect or the level left; in short: as §1
[7] = Toxicity in CRL:WI rat assessed as mortality at 300 mg/kg, po up to 14 days; type: organism-based; conditions: in vivo, 336 h, time <=14 day
In short: (§2)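 Acute oral toxicity in rats: single gavage dose of 300 mg/kg bw (two groups). Behaviour, body weight change, toxicity signs and mortality were recorded at 30 min, 1, 2, 4 and 6 h after dosing, then daily for 14 days.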

Mucor circinelloides = assay: Antifungal activity against Mucor circinelloides MURI1 assessed as reduction in microbial growth after 24 hrs by broth microdilution method; type: functional
In short: (§3)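 CLSI M38 broth microdilution in RPMI 1640 buffered to pH 7.0 with MOPS. Drugs were diluted in DMSO then medium; final range 0.032-16 mg/L. Conidia or sporangiospores came from 7-day potato dextrose agar cultures; diluted (2×) inocula were 0.9×10^4–4.7×10^4 CFU/mL. Incubation at 35 °C, read at 48 h except Zygomycetes at 24 h. MIC read visually as lowest concentration preventing 100% growth; duplicate.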

Fusarium sp. = assay: Antifungal activity against Fusarium sp. assessed as reduction in microbial growth […] by broth microdilution method; type: functional
Candida albicans [8] = assay: Inhibition of sterol biosynthesis in Candida albicans CAAL93 assessed as lanosterol level at 1 ng/ml after 18 hrs by GC-MS analysis (reference value: 1.6%); type: functional; design: scale not given: the % may be the effect or the level left
Candida albicans [9] = assay: Inhibition of sterol biosynthesis in Candida albicans CAAL93 assessed as zymosterol level at 1 ng/ml after 18 hrs by GC-MS analysis (reference value: 1.6%); type: functional; design: scale not given: the % may be the effect or the level left
Candida albicans [10] = assay: Antifungal activity against Candida albicans CAAL93 infected in Swiss mouse assessed as survival at 10 mg/kg, po after 14 days relative to control; type: functional; conditions: 336 h, time 14 day
In short: (§4)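 Swiss mice (~25 g) immunosuppressed with prednisolone 30 mg/kg s.c. one day before challenge; day 0 i.v. infection with C. albicans blastoconidia (5.10⁶ yeast/mL, 100 µL). Oral dosing 1 h post-infection, once daily for 5 days, 10 mg/kg (CAAL93) or 15 mg/kg (DSY292), vehicle 40% DMSO/25% Tween80/35% olive oil. Mice given 50% grapefruit juice ad libitum. Survival followed 14 days (log-rank Mantel-Cox).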

Scedosporium apiospermum = assay: Antifungal activity against Scedosporium apiospermum SCAP1 assessed as reduction in microbial growth […] by broth microdilution method; type: functional
[11] = Toxicity in CRL:WI rat assessed as hunched back at 300 mg/kg, po up to 14 days; type: organism-based; conditions: in vivo, 336 h, time <=14 day; in short: as §2
Candida albicans [12] = assay: Antifungal activity against Candida albicans DSY292 harboring Erg1l G464S/R467K/Y132 infected in Swiss mouse assessed as reduction in kidney fungal burden at 10 mg/kg, po after 14 days; type: functional, organism-based; conditions: time 14.0 day
Candida albicans [13] = assay: Inhibition of sterol biosynthesis in Candida albicans CAAL93 assessed as ergosterol level at 1 ng/ml after 18 hrs by GC-MS analysis (reference value: 89.7%); type: functional; design: scale not given: the % may be the effect or the level left
Candida albicans [14] = assay: Inhibition of sterol biosynthesis in Candida albicans CAAL93 assessed as ergostadienol level at 10 ng/ml after 18 hrs by GC-MS analysis (reference value: 1.6%); type: functional; design: scale not given: the % may be the effect or the level left; in short: as §1
Candida albicans [15] = assay: Inhibition of ergosterol biosynthesis in Candida albicans CAAL93 at 10 ng/ml after 18 hrs by GC-MS analysis relative to control; type: functional
Candida albicans [16] = assay: Inhibition of sterol biosynthesis in Candida albicans CAAL93 assessed as eburicol level at 10 ng/ml after 18 hrs by GC-MS analysis relative to control; type: functional; design: scale not given: the % may be the effect or the level left; in short: as §1
Candida albicans [17] = assay: Inhibition of sterol biosynthesis in Candida albicans CAAL93 assessed as ergostadienol level at 1 ng/ml after 18 hrs by GC-MS analysis (reference value: 1.6%); type: functional; design: scale not given: the % may be the effect or the level left
Candida albicans [18] = assay: Inhibition of ergosterol biosynthesis in Candida albicans CAAL93 at 1 ng/ml after 18 hrs by GC-MS analysis relative to control; type: functional
Candida albicans [19] = assay: Inhibition of sterol biosynthesis in Candida albicans CAAL93 assessed as 14alpha-methylfecosterol level at 10 ng/ml after 18 hrs by GC-MS analysis relative to control; type: functional; design: scale not given: the % may be the effect or the level left; in short: as §1
Candida albicans [20] = assay: Inhibition of sterol biosynthesis in Candida albicans CAAL93 assessed as other sterols level at 1 ng/ml after 18 hrs by GC-MS analysis (Rvb < 1%); type: functional; design: scale not given: the % may be the effect or the level left
[21] = Toxicity in CRL:WI rat assessed as behavioral changes at 300 mg/kg, po up to 14 days; type: organism-based; conditions: in vivo, 336 h, time <=14 day; in short: as §2
Rhizopus arrhizus [22] = assay: Antifungal activity against Rhizopus oryzae RHPOR2 assessed as reduction in microbial growth after 24 hrs by broth microdilution method; type: functional; in short: as §3
Candida albicans [23] = assay: Antifungal activity against Candida albicans DSY292 harboring Erg1l G464S/R467K/Y132 mutant infected in Swiss mouse assessed as survival at 15 mg/kg, po after 10 days; type: functional, organism-based; conditions: time 10.0 day; in short: as §4
[24] = Toxicity in CRL:WI rat assessed as weight gain at 300 mg/kg, po up to 14 days; type: organism-based; conditions: in vivo, 336 h, time <=14 day; in short: as §2
Candida albicans [25] = assay: Inhibition of ergosterol biosynthesis in Candida albicans CAAL93 after 18 hrs by GC-MS analysis; type: functional; conditions: dose 1-10 ng/ml
Rhizopus arrhizus [26] = assay: Antifungal activity against Rhizopus oryzae RHPOR1 assessed as reduction in microbial growth after 24 hrs by broth microdilution method; type: functional; in short: as §3
Candida albicans [27] = assay: Inhibition of sterol biosynthesis in Candida albicans CAAL93 assessed as ergosterol level at 10 ng/ml after 18 hrs by GC-MS analysis (reference value: 89.7%); type: functional; design: scale not given: the % may be the effect or the level left; in short: as §1
Candida albicans [28] = assay: Antifungal activity against Candida albicans CAAL93 infected in Swiss mouse assessed as reduction in kidney fungal burden at 10 mg/kg, po after 14 days; type: functional, organism-based; conditions: time 14.0 day
[29] = tested on: Pichia kudriavzevii (Candida krusei); assay: Antifungal activity against fluconazole-resistant Candida krusei CAKR8 assessed as reduction in microbial growth after 24 hrs by resazurin staining based spectrofluorometric method; conditions: CAKR8, 24 h

COc1ccc(-c2cc3cnn([C@H](C)[C@](O)(Cn4cncn4)c4ccc(F)cc4F)c(=O)n3c2)cc1
Activity (Candida albicans [1]): 1.8% | Activity (Candida albicans [2]): 25.2% | Activity (Candida albicans [3]): 11% | Activity (Candida albicans [4]): 3.2% | MIC [5]: 0.062 µg/mL | Activity (Candida albicans [6]): 5% | Activity [7]: Non-Toxic | MIC (Mucor circinelloides): 0.19 µg/mL | MIC (Fusarium sp.): > 16 µg/mL | Activity (Candida albicans [8]): 7.7% | Activity (Candida albicans [9]): 3.3% | survival at 10 mg/kg (Candida albicans [10]): 100% | MIC (Scedosporium apiospermum): 3 µg/mL | Activity [11]: Toxic | Activity (Candida albicans [12]): Active | Activity (Candida albicans [13]): 61% | Activity (Candida albicans [14]): 1.1% | inhibition (Candida albicans [15]): 53% | Activity (Candida albicans [16]): 23.1% | Activity (Candida albicans [17]): 3.7% | inhibition (Candida albicans [18]): 32% | Activity (Candida albicans [19]): 3.6% | Activity (Candida albicans [20]): 8.3% | Activity [21]: Toxic | MIC (Rhizopus arrhizus [22]): 0.094 µg/mL | Survival (Candida albicans [23]): Active | Activity [24]: Non-Toxic | inhibition (Candida albicans [25]): Dose-dependent effect | MIC (Rhizopus arrhizus [26]): 0.0625 µg/mL | Activity (Candida albicans [27]): 42% | Activity (Candida albicans [28]): Active | MIC [29]: 0.081 µg/mL
